Activity calls are given as the source filed them. The calls are words filed in the database; no cut-off is given here.
Tests used:
[1] = target: T1, Hypoxia inducible factors; HIF-1-alpha, HIF-2-alpha (Homo sapiens, UniProt Q16665+Q99814); assay: Inhibition of HIF1 in human LN229 cells after 1 hr preincubation under hypoxic condition measured after 24 hrs by luciferase reporter gene assay; format: cell-based
Procedure, shortened: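 LN229-HRELux human glioma cells stably carry a luciferase reporter driven by six VEGF-derived HIF response elements. Cells were seeded at 3 × 10^4 per well and held 24 h in normoxia, then pretreated 1 h with compound at 0, 1, 5, 10 or 25 μM (vehicle 1% DMSO). They were then moved to hypoxia (1% O2) for 24 h, lysed and read for luciferase. Reference inhibitor ran alongside; quadruplicate wells; IC50 from concentration curve.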

[2] = target: T1, Hypoxia inducible factors; HIF-1-alpha, HIF-2-alpha; assay: Inhibition of HIF1 in human LN229 cells at 10 uM after 1 hr preincubation under hypoxic condition measured after 24 hrs by luciferase reporter gene assay; format: cell-based
Procedure, shortened: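 LN229 glioma cells stably transfected with VEGF promoter-luciferase (LN229-VEGF-Luc) were pretreated 1 h in normoxia with 10 μM (final) compound, then kept 24 h in normoxia or hypoxia. Luciferase was read as relative light units against vehicle control; triplicates, mean ± standard deviation.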

[3] = target: Hypoxia-inducible factor 1-alpha (Homo sapiens) (UniProt Q16665); assay: Inhibition of hypoxia-induced HIF1alpha accumulation in human LN229 cells at 20 uM after 1 hr preincubation measured after 24 hrs by Western blot analysis; format: functional, cell-based; settings: LN-229
Procedure, shortened: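 Western blot for HIF-1α in LN229 cells after 1 h pretreatment with inhibitor at 20 μM final (bortezomib control 100 nM), followed by 24 h in normoxia or hypoxia.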

LN229 = assay: Ratio of KCN-1 IC50 to compound IC50 for HIF1 in human LN229 cells under hypoxic condition; format: cell-based

Sequence of Hypoxia-inducible factor 1-alpha (Homo sapiens) (Q16665 whole entry, looked up): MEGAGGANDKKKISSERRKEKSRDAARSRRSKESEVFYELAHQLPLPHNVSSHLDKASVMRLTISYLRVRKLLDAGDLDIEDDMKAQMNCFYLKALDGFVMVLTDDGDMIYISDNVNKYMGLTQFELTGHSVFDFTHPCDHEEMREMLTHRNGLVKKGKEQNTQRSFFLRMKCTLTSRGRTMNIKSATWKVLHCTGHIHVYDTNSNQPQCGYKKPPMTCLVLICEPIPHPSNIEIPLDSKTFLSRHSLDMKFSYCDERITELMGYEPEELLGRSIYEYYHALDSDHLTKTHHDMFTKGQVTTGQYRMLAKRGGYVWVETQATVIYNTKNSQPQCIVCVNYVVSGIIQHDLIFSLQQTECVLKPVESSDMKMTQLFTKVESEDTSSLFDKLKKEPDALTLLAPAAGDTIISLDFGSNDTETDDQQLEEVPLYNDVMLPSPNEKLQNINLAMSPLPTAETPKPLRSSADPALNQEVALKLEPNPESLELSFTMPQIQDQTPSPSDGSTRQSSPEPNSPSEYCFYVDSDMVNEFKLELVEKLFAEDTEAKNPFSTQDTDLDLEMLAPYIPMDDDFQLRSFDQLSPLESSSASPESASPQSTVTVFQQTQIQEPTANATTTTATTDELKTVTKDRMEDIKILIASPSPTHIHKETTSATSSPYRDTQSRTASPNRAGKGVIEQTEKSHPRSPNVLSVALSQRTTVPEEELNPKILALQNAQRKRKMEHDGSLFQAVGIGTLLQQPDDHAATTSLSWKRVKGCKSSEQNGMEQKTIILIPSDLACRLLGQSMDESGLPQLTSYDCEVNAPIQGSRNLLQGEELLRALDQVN

Row | IC50 [1] | Compound | further results
1 | 13.4 µM | CC(C)S(=O)(=O)N(Cc1ccc2c(n1)C=CC(C)(C)O2)c1ccccc1 | 
2 | 0.9 µM | CC1(C)C=Cc2nc(CN(c3ccccc3)S(=O)(=O)c3cccc4cccnc34)ccc2O1 | 
3 | 0.9 µM | CCCCN(Cc1ccc2c(n1)C=CC(C)(C)O2)S(=O)(=O)c1ccc(OC)c(OC)c1 | 
4 | 1.5 µM | COc1ccc(S(=O)(=O)N(Cc2ccc3c(c2)C=CC(C)(C)O3)C2CC2)cc1OC | 
5 | 0.6 µM | COc1ccc(S(=O)(=O)N(Cc2ccc3c(n2)C=CC(C)(C)O3)C2CCCC2)cc1OC | 
6 | 0.6 µM | COc1ccc(S(=O)(=O)N(Cc2ccc3c(c2)C=CC(C)(C)O3)c2ccccc2)cc1 | 
7 | 5 µM | CCCCS(=O)(=O)N(Cc1ccc2c(n1)C=CC(C)(C)O2)c1ccccc1 | 
8 | 2.1 µM | CC1(C)C=Cc2cc(CN(c3ccccc3)S(=O)(=O)c3cc(Cl)ccc3Cl)ccc2O1 | 
9 | > 25 µM | COc1ccc(N(Cc2ccc3c(n2)C=CC(C)(C)O3)S(=O)(=O)c2ccc(OC)c(OC)c2)cc1OC | 
10 | > 25 µM | CC1(C)C=Cc2cc(CNc3ccccc3Br)ccc2O1 | 
11 | 3.5 µM | COc1ccc(S(=O)(=O)N(Cc2ccc3c(c2)C=CC(C)(C)O3)C(C)(C)C)cc1OC | 
12 | 8.5 µM | CC1(C)C=Cc2cc(CNc3ccccn3)ccc2O1 | 
13 | 3.4 µM | CC1(C)C=Cc2nc(CN(c3ccccc3)S(=O)(=O)c3ccc(-c4ccccc4)cc3)ccc2O1 | 
14 | > 25 µM | CC1(C)C=Cc2cc(CNc3ccc(C(=O)O)cc3)ccc2O1 | 
15 | 3.1 µM | COc1ccc(S(=O)(=O)N(Cc2ccc3c(c2)C=CC(C)(C)O3)C(C)C)cc1OC | 
16 |  | COc1ccc(S(=O)(=O)N(Cc2ccc3c(c2)C=CC(C)(C)O3)c2ccccc2)cc1OC | HIF1 inhibition activity call (active/inactive) [2]: Active; inhibition [3]: inactive
17 | 6.2 µM | COc1ccc(S(=O)(=O)N(Cc2ccc3c(n2)C=CC(C)(C)O3)c2ccc3c(c2)CCCC3)cc1OC | 
18 | 6.5 µM | CC1(C)C=Cc2nc(CN(c3ccccc3)S(=O)(=O)c3ccc4c(c3)OCO4)ccc2O1 | 
19 | 4 µM | COc1ccc(S(=O)(=O)N(Cc2ccc3c(c2)C=CC(C)(C)O3)C2CCCCC2)cc1OC | 
20 | 0.9 µM | CC(C)CS(=O)(=O)N(Cc1ccc2c(n1)C=CC(C)(C)O2)c1ccccc1 | 

Row | IC50 [1] | Compound | further results
21 | 8.2 µM | COc1ccc(S(=O)(=O)N(Cc2ccc3c(c2)CC(C)(C)O3)C2CCCCC2)cc1OC | 
22 | 0.478 µM | CCCCN(Cc1ccc2c(c1)CC(C)(C)O2)S(=O)(=O)c1ccc(OC)c(OC)c1 | HIF1 inhibition activity call (active/inactive) [2]: Active; inhibition [3]: inactive
23 | > 25 µM | CC1(C)C=Cc2cc(CNc3ccccc3F)ccc2O1 | 
24 | 1.3 µM | C#CCN(Cc1ccc2c(c1)C=CC(C)(C)O2)S(=O)(=O)c1ccc(OC)c(OC)c1 | 
25 | > 25 µM | Cc1ccc(NCc2ccc3c(c2)C=CC(C)(C)O3)c(C)c1 | 
26 | 0.4 µM | CC1(C)C=Cc2nc(CN(c3ccccc3)S(=O)(=O)C3CCCCC3)ccc2O1 | 
27 | 0.5 µM | COc1ccc(S(=O)(=O)N(Cc2ccc3c(c2)C=CC(C)(C)O3)C2CCCC2)cc1OC | HIF1 inhibition activity call (active/inactive) [2]: Active; inhibition [3]: Active
28 | > 25 µM | COc1ccc(S(=O)(=O)N(Cc2cnc3c(c2)C=CC(C)(C)O3)C2CCCCC2)cc1OC | 
29 | 0.5 µM | Cc1cc(C)cc(S(=O)(=O)N(Cc2ccc3c(c2)C=CC(C)(C)O3)c2ccccc2)c1 | 
30 |  | CC(C)C[C@H](NC(=O)[C@H](Cc1ccccc1)NC(=O)c1cnccn1)B(O)O | inhibition [3]: Active
31 | 3 µM | COc1ccc(NCc2ccc3c(c2)C=CC(C)(C)O3)cc1OC | 
32 | 1.8 µM | CC1(C)C=Cc2cc(CN(c3ccccc3)S(=O)(=O)c3ccc([N+](=O)[O-])cc3)ncc2O1 | 
33 | 5 µM | COc1ccc(N(C)Cc2ccc3c(c2)C=CC(C)(C)O3)cc1OC | 
34 | 1.6 µM | COc1ccc(S(=O)(=O)N(CCC(C)C)Cc2ccc3c(c2)C=CC(C)(C)O3)cc1OC | 
35 | > 25 µM | CC1(C)C=Cc2cc(CN(c3ccccc3)S(=O)(=O)c3ccc(Br)cc3OC(F)(F)F)ccc2O1 | 
36 |  | COc1c(C(C)n2cnc3ncccc32)ccc2c1C=CC(C)(C)O2 (stereo not drawn) | HIF1 inhibition activity call (active/inactive) [2]: Active; inhibition [3]: inactive
37 | 3.5 µM | COc1ccc(S(=O)(=O)N(Cc2cnc3ccccc3c2)c2ccccc2)cc1OC | 
38 | 2.5 µM | COc1ccc(S(=O)(=O)N(Cc2cnc3c(c2)C=CC(C)(C)O3)c2ccccc2)cc1OC | 
39 | > 25 µM | CC1(C)C=Cc2nc(CN(c3ccccc3)S(=O)(=O)C3CC3)ccc2O1 | 
40 | 0.28 µM | COc1ccc(S(=O)(=O)N(Cc2ccc3c(n2)C=CC(C)(C)O3)C2CCC2)cc1OC | HIF1 inhibition activity call (active/inactive) [2]: Active; Ratio IC50 (LN229): > 2; inhibition [3]: inactive

Row | IC50 [1] | Compound | further results
41 | 1.5 µM | COc1ccc(S(=O)(=O)N(Cc2ccc3c(c2)CC(C)(C)O3)C(C)C)cc1OC | 
42 | 5.7 µM | COc1ccc(S(=O)(=O)N(Cc2ccc3c(n2)C=CC(C)(C)O3)c2ccc(F)cc2)cc1OC | 
43 | 3.4 µM | C=CCN(Cc1ccc2c(c1)C=CC(C)(C)O2)S(=O)(=O)c1ccc(OC)c(OC)c1 | 
44 | 1.4 µM | COc1ccc(S(=O)(=O)N(Cc2cc3c(cn2)OC(C)(C)C=C3)c2ccccc2)cc1 | 
45 | 1.3 µM | COc1ccc(S(=O)(=O)N(Cc2ccc3c(n2)C=CC(C)(C)O3)c2ccccc2)cc1OC | 
46 | 8.4 µM | CN(Cc1ccc2c(c1)C=CC(C)(C)O2)c1ccccn1 | 
47 | 2.6 µM | Cc1ccc(N(C)Cc2ccc3c(c2)C=CC(C)(C)O3)c(C)c1 | 
48 | 1.1 µM | COc1ccc(S(=O)(=O)N(Cc2cc3c(cn2)OC(C)(C)C=C3)C2CCCCC2)cc1OC | 
49 | 6.6 µM | COc1ccc(S(=O)(=O)N(Cc2ccc3c(n2)C=CC(C)(C)O3)C2CCCCCC2)cc1OC | 
50 | 0.9 µM | CC1(C)C=Cc2nc(CN(c3ccccc3)S(=O)(=O)c3ccc4c(c3)OCCO4)ccc2O1 | 
51 | 2.2 µM | CCC1(C)C=Cc2cc(CN(c3ccccc3)S(=O)(=O)c3ccc(OC)c(OC)c3)ccc2O1 (stereo not drawn) | 
52 | 0.306 µM | COc1ccc(S(=O)(=O)N(Cc2ccc3c(c2)CC(C)(C)O3)c2ccccc2)cc1OC | HIF1 inhibition activity call (active/inactive) [2]: Active; Ratio IC50 (LN229): > 2; inhibition [3]: Active
53 | 0.378 µM | COc1ccc(S(=O)(=O)N(Cc2ccc3c(c2)CC(C)(C)O3)C2CCCC2)cc1OC | HIF1 inhibition activity call (active/inactive) [2]: Active; inhibition [3]: inactive
54 | 5.8 µM | CC(C)c1ccc(S(=O)(=O)N(Cc2cc3c(cn2)OC(C)(C)C=C3)C2CCCCC2)cc1 | 
55 | 0.7 µM | COc1ccc(S(=O)(=O)N(Cc2ccc3c(n2)C=CC(C)(C)O3)C2CCCCCCC2)cc1OC | 
56 | 3.3 µM | CCCCN(Cc1ccc2c(c1)C=CC(C)(C)O2)S(=O)(=O)c1ccc(OC)c(OC)c1 | 
57 | 9.1 µM | COc1ccc(S(=O)(=O)N(Cc2ccc3c(c2)CC(C)(C)O3)C2CCCCCC2)cc1OC | 
58 | 0.8 µM | COc1ccc(S(=O)(=O)N(Cc2ccc3c(n2)C=CC(C)(C)O3)C2CCCCC2)cc1OC | 
59 | 6.4 µM | CCCS(=O)(=O)N(Cc1ccc2c(n1)C=CC(C)(C)O2)c1ccccc1 | 

Source: ChEMBL document CHEMBL1938365, “Design and synthesis of novel small-molecule inhibitors of the hypoxia inducible factor pathway” (J Med Chem, 2011)
